pIC50, pKi: −log10 of the molar value. Blank lines part the entries; values can stand above or below the compound they belong to.
Tests used:
[1] = target: Adenosine receptors; A2b & A3 (Homo sapiens) (UniProt P29275+P0DMS8); experiment: Selectivity ratio (h2B/hA3); type: protein assay
[2] = target: T1, Adenosine receptor A2b (Homo sapiens, UniProt P29275); experiment: Displacement of [3H]DPCPX from human Adenosine A2B receptor expressed in HEK293 cells; […]; type: cell-based
T1 sequence (P29275 whole entry): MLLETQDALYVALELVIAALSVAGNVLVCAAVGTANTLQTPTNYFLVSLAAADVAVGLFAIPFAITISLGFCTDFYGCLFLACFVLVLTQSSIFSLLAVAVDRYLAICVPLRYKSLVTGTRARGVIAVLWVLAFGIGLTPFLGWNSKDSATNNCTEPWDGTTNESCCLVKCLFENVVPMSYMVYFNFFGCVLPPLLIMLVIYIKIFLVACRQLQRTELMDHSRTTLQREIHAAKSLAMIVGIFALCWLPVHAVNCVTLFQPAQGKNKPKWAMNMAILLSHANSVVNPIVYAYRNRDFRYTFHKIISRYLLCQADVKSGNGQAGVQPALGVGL
Procedure, shortened: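 Competition binding on membranes of HEK-293 cells carrying recombinant human A2B receptor. Incubation 60 min at 25 °C in 50 mM Tris HCl pH 7.4 with 10 mM MgCl2, 1 mM EDTA, 0.1 mM benzamidine and 2 IU/mL adenosine deaminase. Radioligand 40 nM [3H]DPCPX, at least six to eight test concentrations. NECA defined nonspecific binding. Bound ligand separated on glass-fibre filters and counted; n = 3-6.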

[3] = target: T2, Adenosine receptor A1 (Homo sapiens, UniProt P30542); experiment: Displacement of [3H]DPCPX from human Adenosine A1 receptor expressed in CHO cells; range 345-465; type: cell-based
T2 sequence (P30542 whole entry): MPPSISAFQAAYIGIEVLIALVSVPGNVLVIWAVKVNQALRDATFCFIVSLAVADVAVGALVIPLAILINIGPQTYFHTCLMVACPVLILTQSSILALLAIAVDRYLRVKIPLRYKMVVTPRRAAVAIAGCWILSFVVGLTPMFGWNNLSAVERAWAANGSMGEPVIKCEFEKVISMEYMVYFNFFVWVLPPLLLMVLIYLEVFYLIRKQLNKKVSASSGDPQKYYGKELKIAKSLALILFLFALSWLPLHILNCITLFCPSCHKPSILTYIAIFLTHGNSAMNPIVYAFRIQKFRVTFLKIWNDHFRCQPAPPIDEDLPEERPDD

[4] = target: T3, Adenosine receptor A2a (Homo sapiens, UniProt P29274); experiment: Displacement of [3H]SCH-58261 from human Adenosine A2A receptor expressed in HEK293 cells; range 114-170; type: cell-based
[5] = target: T4, Adenosine receptor A3 (Homo sapiens, UniProt P0DMS8); experiment: Displacement of [3H]MRE3008-F20 binding at human Adenosine A3 receptor expressed in HEK cells; range 0.77-0.96; type: cell-based, HEK293
T4 sequence (P0DMS8 whole entry): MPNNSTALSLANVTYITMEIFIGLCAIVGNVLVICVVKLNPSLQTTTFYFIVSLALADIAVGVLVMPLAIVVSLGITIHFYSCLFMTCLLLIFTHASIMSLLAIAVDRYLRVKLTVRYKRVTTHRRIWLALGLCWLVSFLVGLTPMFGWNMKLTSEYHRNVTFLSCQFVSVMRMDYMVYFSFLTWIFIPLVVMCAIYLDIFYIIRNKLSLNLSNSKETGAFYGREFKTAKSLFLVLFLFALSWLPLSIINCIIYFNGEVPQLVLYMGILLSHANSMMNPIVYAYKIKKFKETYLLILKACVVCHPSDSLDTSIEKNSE

[6] = target: Adenosine receptors; A1 & A3 (Homo sapiens) (UniProt P30542+P0DMS8); experiment: Selectivity ratio (hA1/hA3); type: protein assay
[7] = target: T2, Adenosine receptor A1; experiment: Displacement of [3H]DPCPX from human Adenosine A1 receptor expressed in CHO cells; range 184-333; type: cell-based
[8] = target: T4, Adenosine receptor A3; experiment: Displacement of [3H]MRE3008-F20 from human Adenosine A3 receptor expressed in HEK cells; range 0.53-0.68; type: cell-based, HEK293
[9] = target: T3, Adenosine receptor A2a; experiment: Displacement of [3H]SCH-58261 from human Adenosine A2A receptor expressed in HEK293 cells; range 78-114; type: cell-based
[10] = target: T1, Adenosine receptor A2b; experiment: Displacement of [3H]DPCPX from human Adenosine A2B receptor expressed in HEK293 cells; range 124-180; type: cell-based
Procedure, shortened: (§1)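 HEK-293 membranes expressing the human receptor were incubated 60 min at 25 °C. Six to eight test concentrations were used. Nonspecific binding was set with NECA. n = 3-6.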

[11] = target: T2, Adenosine receptor A1; experiment: Displacement of [3H]DPCPX from human Adenosine A1 receptor expressed in CHO cells; range 198-382; type: cell-based
Procedure, shortened: (§2)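 Human recombinant A1 receptor in CHO cell membranes, resuspended in 50 mM Tris HCl pH 7.4. Displacement run 120 min at 25 °C with 1 nM [3H]DPCPX, 50 µg protein per assay, and at least six to eight test concentrations. Nonspecific binding defined with CHA. Bound and free separated on glass-fiber filters; filter radioactivity counted. n = 3-6.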

[12] = target: T4, Adenosine receptor A3; experiment: biochemical
[13] = target: T3, Adenosine receptor A2a; experiment: Displacement of [3H]SCH-58261 from human Adenosine A2A receptor expressed in HEK293 cells; range 96-133; type: cell-based
[14] = target: T1, Adenosine receptor A2b; experiment: Displacement of [3H]DPCPX from human Adenosine A2B receptor expressed in HEK293 cells; range 149-204; type: cell-based; procedure, shortened: as §1
[15] = target: T1, Adenosine receptor A2b; experiment: Displacement of [3H]DPCPX from human Adenosine A2B receptor expressed in HEK293 cells; range 128-156; type: cell-based
Procedure, shortened: (§3)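 Membranes from HEK-293 cells with human recombinant A2B receptor. Incubation 60 min at 25 °C in 50 mM Tris HCl, 10 mM MgCl2, 1 mM EDTA, 0.1 mM benzamidine, pH 7.4, with 2 IU/mL adenosine deaminase and 40 nM [3H]DPCPX. At least six to eight test concentrations. Nonspecific binding defined with NECA. n = 3-6.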

[16] = target: T3, Adenosine receptor A2a; experiment: Displacement of [3H]SCH-58261 from human Adenosine A2A receptor expressed in HEK293 cells; range 552-839; type: cell-based
[17] = target: T2, Adenosine receptor A1; experiment: Displacement of [3H]DPCPX from human Adenosine A1 receptor expressed in CHO cells; range 885-1163; type: cell-based; procedure, shortened: as §2
[18] = target: T4, Adenosine receptor A3; experiment: Inhibition of IB-MECA agonist-mediated cAMP production in CHO cell membranes expressing human Adenosine A3 receptor; range 1.8-5.6; type: functional, cell-based
[19] = target: T4, Adenosine receptor A3; experiment: biochemical; remark: listed apart in the source
[20] = target: T1, Adenosine receptor A2b; experiment: Displacement of [3H]DPCPX from human Adenosine A2B receptor expressed in HEK293 cells; range 67-115; type: cell-based; procedure, shortened: as §1
[21] = target: T4, Adenosine receptor A3; experiment: biochemical; remark: listed apart in the source
[22] = target: T3, Adenosine receptor A2a; experiment: Displacement of [3H]SCH-58261 from human Adenosine A2A receptor expressed in HEK293 cells; range 33-48; type: cell-based
[23] = target: T2, Adenosine receptor A1; experiment: Displacement of [3H]DPCPX from human Adenosine A1 receptor expressed in CHO cells; range 275-386; type: cell-based; procedure, shortened: as §2
[24] = target: T1, Adenosine receptor A2b; experiment: Displacement of [3H]DPCPX from human Adenosine A2B receptor expressed in HEK293 cells; range 40-69; type: cell-based; procedure, shortened: as §3
[25] = target: T3, Adenosine receptor A2a; experiment: Displacement of [3H]SCH-58,261 from human Adenosine A2A receptor expressed in HEK293 cells; range 543-820; type: cell-based
[26] = target: T4, Adenosine receptor A3; experiment: Displacement of [3H]MRE3008-F20 from human Adenosine A3 receptor expressed in HEK cells; range 0.22-0.40; type: cell-based, HEK293
[27] = target: T2, Adenosine receptor A1; experiment: Displacement of [3H]DPCPX from human Adenosine A1 receptor expressed in CHO cells; range 738-961; type: cell-based; procedure, shortened: as §2

T3 sequence (P29274 whole entry): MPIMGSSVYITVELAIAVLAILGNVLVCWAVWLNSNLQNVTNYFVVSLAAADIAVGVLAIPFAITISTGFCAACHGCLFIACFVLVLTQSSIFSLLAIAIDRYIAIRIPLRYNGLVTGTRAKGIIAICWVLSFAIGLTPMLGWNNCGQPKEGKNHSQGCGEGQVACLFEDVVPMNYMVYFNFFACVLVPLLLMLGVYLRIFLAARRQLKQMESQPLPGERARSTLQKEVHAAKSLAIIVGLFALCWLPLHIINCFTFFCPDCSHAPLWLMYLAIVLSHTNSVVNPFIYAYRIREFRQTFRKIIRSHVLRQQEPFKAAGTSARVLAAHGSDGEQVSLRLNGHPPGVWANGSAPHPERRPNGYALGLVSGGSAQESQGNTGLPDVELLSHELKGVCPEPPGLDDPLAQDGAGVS

Structure (SMILES): CCCCn1cc2c(nc(NC(=O)Nc3cccc(OC)c3)n3nc(-c4ccco4)nc23)n1
pKi [7]: 6.61
pKi [8]: 9.22
Ratio [1]: 250
pKi [9]: 7.02
pKi [10]: 6.82
Ratio [6]: 413

Structure (SMILES): CCCn1cc2c(nc(NC(=O)Nc3cccc(OC)c3)n3nc(-c4ccco4)nc23)n1
Ratio [1]: 438
pKi [11]: 6.56
pKi [12]: 9.40
pKi [13]: 6.95
pKi [14]: 6.76
Ratio [6]: 688

Structure (SMILES): CCn1cc2c(nc(NC(=O)Nc3ccccc3)n3nc(-c4ccco4)nc23)n1
pKi [20]: 7.06
Ratio [1]: 489
pKi [21]: 9.74
pKi [22]: 7.40
pKi [23]: 6.49
Ratio [6]: 1810

Now from value to compound:

Ratio [1]: 250
pKi [2]: 6.67
pKi [3]: 6.40
pKi [4]: 6.85
pKi [5]: 9.07
Ratio [6]: 465
Structure (SMILES): CCn1cc2c(nc(NC(=O)Nc3cccc(OC)c3)n3nc(-c4ccco4)nc23)n1

Ratio [1]: 592
pKi [15]: 6.85
pKi [16]: 6.17
pKi [17]: 5.99
pIC50 [18]: 8.49
pKi [19]: 9.62
Ratio [6]: 4230
Structure (SMILES): Cn1cc2c(nc(NC(=O)Nc3ccc4c(c3)OCO4)n3nc(-c4ccco4)nc23)n1

Ratio [1]: 177
pKi [24]: 7.28
pKi [25]: 6.18
pKi [26]: 9.52
pKi [27]: 6.07
Ratio [6]: 2810
Structure (SMILES): CCCn1cc2c(nc(NC(=O)Nc3ccc4c(c3)OCO4)n3nc(-c4ccco4)nc23)n1

— ChEMBL document CHEMBL1136016, “Synthesis, biological activity, and molecular modeling investigation of new pyrazolo[4,3-e]-1,2,4-triazolo[1,5-c]pyrimidine derivatives as human A(3) adenosine receptor antagonists” (J Med Chem, 2002)
